{"data": "Results from different studies"}
{"SMILES": "C[C@H]1[C@@H](O)O[C@@H]2O[C@@]3(C)CC[C@H]4[C@H](C)CC[C@@H]1[C@@]24OO3", "host": "Sprague-Dawley rat", "medium": "plasma", "route": "oral", "dose": "10 mg/kg", "quantity": "AUC(0-t)", "value": "197 ng·h/mL"}
{"SMILES": "CCC[C@H](NC(=O)[C@@H]1CCCN1C(=O)[C@@H](NC(=O)[C@H](N)CC(N)=O)[C@@H](C)CC)C(=O)N[C@@H](CC(C)C)C(=O)N[C@@H](Cc1ccc(O)cc1)C(=O)N[C@H](CO)C(=O)N[C@@H](Cc1ccccc1)C(=O)N[C@@H](C)C(=O)N[C@H](CO)C(N)=O", "host": "rat", "medium": "plasma", "route": "subcutaneous", "dose": "10 mg/kg", "setting": "single dose", "quantity": "AUC(0-t)", "value": "1200 ng·h/mL"}
{"SMILES": "N#C[C@@]12C[C@@H]1[C@@H](n1cnc3c(N[C@@H](C4CCC4)C4CC4)nc(I)nc31)[C@H](O)[C@@H]2O", "host": "male Wistar rat", "medium": "plasma", "route": "oral", "dose": "1 mg/kg", "quantity": "AUC(0-inf)", "value": "19.2 ng·h/mL"}
{"SMILES": "O=c1cc(-c2ccc(O)c(O)c2)oc2cc(O)cc(O)c12", "host": "male Sprague-Dawley rat", "medium": "plasma", "route": "oral", "dose": "30 mg/kg", "quantity": "AUC(0-inf)", "value": "98.6 ng·h/mL"}
{"SMILES": "O=C1c2ccncc2C(=O)c2c1[nH]c1ccccc21", "host": "rat", "medium": "plasma", "route": "intravenous", "dose": "5 mg/kg", "setting": "single dose", "quantity": "AUC(0-inf)", "value": "8.58 µM·h"}
{"SMILES": "O=C1CC[C@H](N2Cc3cc(N4CCN(CC5CCN(c6ccc([C@@H]7c8ccc(O)cc8CC[C@@H]7c7ccccc7)cc6)CC5)CC4)ccc3C2=O)C(=O)N1", "host": "female Sprague-Dawley rat", "medium": "plasma", "route": "oral", "dose": "20 mg/kg", "setting": "fasted", "quantity": "AUC(0-t)", "value": "11000 ng·h/mL"}
{"SMILES": "Cc1c(C(=O)O)ccc2c3n(nc12)[C@@H]1[C@H](C3)N(CC2CC2)[C@@]2(C(=O)Nc3cc(Cl)ccc32)[C@H]1c1cccc(Cl)c1F", "host": "male rat", "medium": "plasma", "route": "oral", "dose": "2 mg/kg", "quantity": "AUC(0-inf)", "value": "64.2 µM·h"}
{"SMILES": "COc1ccc2cc3n(c(=O)c2c1OC)CCc1cc2c(cc1-3)OCO2", "host": "male Sprague-Dawley rat", "medium": "blood", "route": "oral", "dose": "50 mg/kg", "quantity": "AUC(0-inf)", "value": "985 ng·h/mL"}
{"SMILES": "CC(=Nc1ccc(N=Cc2cnccn2)cc1)N(C)C", "host": "male Sprague-Dawley rat", "medium": "plasma", "route": "oral", "dose": "200 mg/kg", "quantity": "AUC(0-t)", "value": "305 ng·h/mL"}
{"SMILES": "O=C(C=Cc1ccccc1)Nc1cc(-c2ccnc(N3CCC(O)CC3)c2)ccn1", "host": "female Sprague-Dawley rat", "medium": "plasma", "route": "oral", "dose": "50 mg/kg", "quantity": "AUC(0-inf)", "value": "1400 ng·h/mL"}
{"SMILES": "C=C(F)C(=O)N1CCN(c2nc(OC[C@@H]3CCCN3C)nc3c2CCN(c2cccc4cccc(Cl)c24)C3)C[C@@H]1CC#N", "host": "male Sprague-Dawley rat", "medium": "plasma", "route": "intravenous", "dose": "5 mg/kg", "quantity": "AUC(0-t)", "value": "1860 ng·h/mL"}
{"SMILES": "CC1(CN)CCN(c2cnc3c(Sc4ccncc4Cl)n[nH]c3n2)CC1", "host": "male Sprague-Dawley rat", "medium": "plasma", "route": "oral", "dose": "10 mg/kg", "quantity": "AUC", "value": "411 ng·h/mL"}
